From ChEMBL document CHEMBL1142961, “Novel selective inhibitors of the zinc plasmodial aminopeptidase PfA-M1 as potential antimalarial agents” (J Med Chem, 2007)
≈ marks a conversion by molar mass, not a printed value.

Key:
[1] = molecular target: T1, Aminopeptidase N (Sus scrofa, UniProt P15145); assay: Inhibition of pig kidney microsomal APN
T1 sequence (P15145 whole entry): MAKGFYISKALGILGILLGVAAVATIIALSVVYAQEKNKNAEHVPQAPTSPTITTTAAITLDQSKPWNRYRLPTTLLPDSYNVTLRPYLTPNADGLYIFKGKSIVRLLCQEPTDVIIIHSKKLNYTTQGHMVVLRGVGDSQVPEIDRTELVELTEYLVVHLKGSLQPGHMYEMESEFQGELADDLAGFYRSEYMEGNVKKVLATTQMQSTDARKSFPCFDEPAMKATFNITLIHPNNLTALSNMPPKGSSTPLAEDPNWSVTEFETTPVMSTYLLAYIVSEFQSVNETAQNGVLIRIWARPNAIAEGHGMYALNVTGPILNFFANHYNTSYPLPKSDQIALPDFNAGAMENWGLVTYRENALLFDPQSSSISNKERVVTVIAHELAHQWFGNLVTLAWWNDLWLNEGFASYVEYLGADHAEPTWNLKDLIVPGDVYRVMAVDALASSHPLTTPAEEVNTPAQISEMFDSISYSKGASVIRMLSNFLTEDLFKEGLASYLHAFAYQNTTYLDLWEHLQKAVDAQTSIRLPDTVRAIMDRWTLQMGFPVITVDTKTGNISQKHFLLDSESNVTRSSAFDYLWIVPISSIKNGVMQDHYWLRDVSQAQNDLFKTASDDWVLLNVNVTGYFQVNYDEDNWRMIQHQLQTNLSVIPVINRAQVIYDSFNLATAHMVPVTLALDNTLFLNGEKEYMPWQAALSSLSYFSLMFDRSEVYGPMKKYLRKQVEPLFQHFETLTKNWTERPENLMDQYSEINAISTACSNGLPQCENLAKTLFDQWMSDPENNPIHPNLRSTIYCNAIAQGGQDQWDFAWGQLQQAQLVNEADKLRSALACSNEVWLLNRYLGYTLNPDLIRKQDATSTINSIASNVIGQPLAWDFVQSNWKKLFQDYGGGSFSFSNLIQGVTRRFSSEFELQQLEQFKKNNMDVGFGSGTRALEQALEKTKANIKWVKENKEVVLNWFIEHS
How it was run: (§1)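 Porcine kidney microsomal APN (ammonium sulfate suspension) diluted 600-fold in 25 mM Tris-HCl pH 7.4. Preincubated with inhibitor for 10 min at room temperature, then Leu-pNA added (0.3 mM stock). Hydrolysis followed at 405 nm at room temperature. Rates normalized to a no-inhibitor control. Single point at 10 µM; IC50 from concentration-velocity curves. Bestatin used as reference.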

[2] = molecular target: T2, Aminopeptidase N (Plasmodium falciparum FcB1/Columbia, UniProt O96935); assay: Inhibition of Plasmodium falciparum FcB1 M1 aminopeptidase
T2 sequence (O96935 whole entry): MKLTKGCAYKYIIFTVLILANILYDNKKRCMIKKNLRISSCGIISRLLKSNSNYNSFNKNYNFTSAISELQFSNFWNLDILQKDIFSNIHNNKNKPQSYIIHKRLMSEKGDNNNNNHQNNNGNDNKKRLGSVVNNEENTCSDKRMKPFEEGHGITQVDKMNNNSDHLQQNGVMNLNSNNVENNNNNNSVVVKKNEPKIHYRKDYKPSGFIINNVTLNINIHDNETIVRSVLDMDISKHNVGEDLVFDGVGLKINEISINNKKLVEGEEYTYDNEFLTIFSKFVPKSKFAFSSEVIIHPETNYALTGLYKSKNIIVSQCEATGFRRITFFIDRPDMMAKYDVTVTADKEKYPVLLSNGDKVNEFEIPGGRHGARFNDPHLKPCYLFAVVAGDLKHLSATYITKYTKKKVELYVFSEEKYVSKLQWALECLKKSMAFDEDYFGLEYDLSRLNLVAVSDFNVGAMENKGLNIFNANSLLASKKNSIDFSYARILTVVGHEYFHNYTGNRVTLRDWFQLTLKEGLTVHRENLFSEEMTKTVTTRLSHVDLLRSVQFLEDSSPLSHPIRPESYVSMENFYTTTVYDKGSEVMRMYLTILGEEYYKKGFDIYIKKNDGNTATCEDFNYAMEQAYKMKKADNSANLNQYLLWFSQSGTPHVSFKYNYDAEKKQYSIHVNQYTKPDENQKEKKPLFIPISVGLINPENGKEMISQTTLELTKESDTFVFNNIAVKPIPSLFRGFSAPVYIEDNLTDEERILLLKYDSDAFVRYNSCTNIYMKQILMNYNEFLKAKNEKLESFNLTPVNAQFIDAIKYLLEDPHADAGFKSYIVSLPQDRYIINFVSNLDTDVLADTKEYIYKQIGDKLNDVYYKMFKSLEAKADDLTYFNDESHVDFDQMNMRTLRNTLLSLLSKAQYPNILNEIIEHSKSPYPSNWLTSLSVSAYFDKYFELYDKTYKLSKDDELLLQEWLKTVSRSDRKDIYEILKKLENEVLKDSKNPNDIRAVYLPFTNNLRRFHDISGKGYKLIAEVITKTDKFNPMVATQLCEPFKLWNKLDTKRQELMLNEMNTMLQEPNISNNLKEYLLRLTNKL
How it was run: (§2)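 Native enzyme purified from P. falciparum FcB1, diluted 10-fold in 25 mM Tris-HCl pH 7.4. Preincubated with inhibitor for 10 min at room temperature, then Leu-pNA substrate added (0.3 mM stock, Km 0.099 mM). Kinetics followed at 405 nm at room temperature. Initial velocities normalized to a no-inhibitor control. Single-point screen at 10 µM; IC50 from velocity versus inhibitor concentration curves. Bestatin used as reference.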

[3] = Stability in Zucker FA/FA rat plasma at 37degC; assay type: ADME, organism-based; settings: read-out: Stability (converted)
How it was run: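 Compound at 100 µM final in male Zucker FA/FA rat plasma, stirred at 37 °C. Samples taken from 0 to 96 h, acidified with 0.14 M phosphoric acid and spiked with internal standard. Extracted three times with AcOEt and quantified by LC-MS-MS (MRM). Half-life derived.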

[4] = molecular target: T3, Aminopeptidase N (Plasmodium falciparum FcB1/Columbia) (UniProt O96935); assay: Inhibition of Plasmodium falciparum FcB1 M1 aminopeptidase at 10 uM; how it was run: as §2
T3 sequence (whole entry): T2 sequence (O96935 whole entry)

[5] = molecular target: T4, Aminopeptidase N (Sus scrofa) (UniProt P15145); assay: Inhibition of pig kidney microsomal APN at 10 uM; how it was run: as §1
T4 sequence (whole entry): T1 sequence (P15145 whole entry)

[6] = Selectivity ratio, IC50 for pig APN /IC50 for Plasmodium falciparum FcB1 M1
How it was run: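 Ratio of IC50 values (APN/PfA-M1) from two parallel assays: native PfA-M1 purified from P. falciparum FcB1 (diluted 10-fold) and porcine kidney microsomal APN (diluted 600-fold), both in 25 mM Tris-HCl pH 7.4. Enzyme was preincubated 10 min at room temperature with inhibitor, then Leu-pNA added (0.3 mM solution). Kinetics were read at 405 nm, initial velocities normalized to no-inhibitor controls, and IC50 was taken from velocity–concentration plots.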

[7] = test system: Plasmodium falciparum; assay: Antimalarial activity against chloroquine-resistant Plasmodium falciparum FcB1; assay type: functional, organism-based
How it was run: (§3)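 Asexual P. falciparum kept continuously on human erythrocytes; modified semiautomated microdilution method. Serially diluted drug added to asynchronous cultures (0.5% parasitemia, 1% final hematocrit) for 24 h at 37 °C, then [3H]hypoxanthine added per well. Growth inhibition from incorporated radioactivity relative to drug-free control on the same plate; IC50 from concentration-response curve, mean of three independent experiments.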

[8] = test system: Plasmodium falciparum; assay: Antimalarial activity against chloroquine-sensitive Plasmodium falciparum F32; assay type: functional, organism-based; how it was run: as §3
[9] = Solubility at pH 7.4; assay type: physicochemical; settings: buffer
How it was run: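 10 mM DMSO stock diluted 50-fold into PBS pH 7.4 or MeOH. Shaken for 24 h at room temperature, centrifuged and filtered at 0.45 µm. Analysed by LC-MS-MS; solubility taken as the PBS/MeOH mass-signal area ratio.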

[10] = Distribution coefficient, log D at pH 7.4; assay type: physicochemical; settings: octanol/water
How it was run: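 10 mM DMSO stock added to 1:1 octanol/PBS pH 7.4 and shaken for 2 h at room temperature. Phases separated and each quantified by LC-MS-MS. Log D taken as the log of the octanol/PBS concentration ratio from mass signals.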

SMILES | IC50 [1] | IC50 [2] | inhibition [4] | inhibition [5] | other results
O=C(NCCCCc1ccccc1)c1cc2ccccc2n(O)c1=O | > 10 µM | > 10 µM | – | – | –
O=C(NO)/C(=C\c1ccccc1)C(=O)NCCCCc1ccccc1 | 3.24 µM | 0.013 µM | – | – | –
O=C(NCc1ccc(F)cc1)c1cc2ccccc2n(O)c1=O | > 10 µM | > 10 µM | – | – | half-life [3]: > 48 h
O=C(NO)C(Cc1cccc(Oc2ccccc2)c1)C(=O)NCc1ccccc1 (stereo not given) | > 10 µM | 0.164 µM | 96% | 79% | –
O=C(NO)C(Cc1ccccc1)C(=O)NCCCCc1ccccc1 (stereo not given) | > 10 µM | 0.046 µM | 94% | 81% | –
CC(C)CC(C(=O)NO)C(=O)NCc1ccc(F)cc1 (stereo not given) | – | 3.9 µM | 85% | 92% | –
CC(C)CC(C(=O)NO)C(=O)NCc1cccc(Oc2ccccc2)c1 (stereo not given) | – | 0.045 µM | 88% | 96% | –
O=C(NO)C(Cc1ccccc1)C(=O)NCc1cccc(-c2ccccc2)c1 (stereo not given) | – | 1.17 µM | 71% | 90% | –
O=C(NO)C(Cc1ccccc1)C(=O)N1CCN(Cc2ccccc2)CC1 (stereo not given) | – | 1.76 µM | 75% | 21% | –
O=C(NO)C(Cc1cccc(Oc2ccccc2)c1)C(=O)NCCCCc1ccccc1 (stereo not given) | – | 0.225 µM | 96% | 84% | –
CC(C)CC(C(=O)NO)C(=O)NCc1ccc(Cl)cc1 (stereo not given) | – | 0.904 µM | 90% | 99% | –
CC(C)CC(C(=O)NO)C(=O)NCCCCc1ccccc1 (stereo not given) | – | 1.15 µM | 87% | 92% | –
CC(C)CC(C(=O)NO)C(=O)NCc1cccc2ccccc12 (stereo not given) | 8.58 µM | 0.091 µM | – | – | –
O=C(NO)C(Cc1ccccc1)C(=O)NCc1ccc(F)cc1 (stereo not given) | 3.62 µM | 0.027 µM | 91% | 72% | half-life [3]: 0.75 h; Ratio IC50 [6]: 134; IC50 [7]: 59 µM; IC50 [8]: 57 µM; solubility [9]: > 200 µM; logD [10]: 1.2
O=C(NO)C(Cc1cccc(Oc2ccccc2)c1)C(=O)N1CCC(Cc2ccccc2)CC1 (stereo not given) | – | 0.248 µM | 97% | 65% | –
O=C(NO)C(Cc1cccc(Oc2ccccc2)c1)C(=O)NCCCc1ccccc1 (stereo not given) | – | 0.527 µM | 93% | 89% | –
O=C(NO)C(Cc1ccccc1)C(=O)NC1Cc2ccccc2C1 (stereo not given) | – | 1.93 µM | 26% | 61% | –
O=C(NO)/C(=C/c1ccccc1)C(=O)NCc1ccc(F)cc1 | > 10 µM | 0.33 µM | – | – | –
CC(C)CC(C(=O)NO)C(=O)NCCc1ccccc1 (stereo not given) | – | 0.885 µM | 74% | 105% | –
O=C(NO)/C(=C\c1ccccc1)C(=O)NCc1ccc(F)cc1 | 1.37 µM | 0.006 µM | – | – | half-life [3]: 22 h; Ratio IC50 [6]: 229; IC50 [7]: 24 µM; IC50 [8]: 13 µM; solubility [9]: 198 µM (≈ 62.2 µg/mL); logD [10]: 1.1
O=C(NO)C(Cc1ccccc1)C(=O)NCc1cccc(Oc2ccccc2)c1 (stereo not given) | – | 2.51 µM | 87% | 83% | –
O=C(NO)C(Cc1ccccc1)C(=O)NCCc1ccccc1 (stereo not given) | – | 1.01 µM | 82% | 70% | –
O=C(NO)C(Cc1ccccc1)C(=O)N1CCc2ccccc2C1 (stereo not given) | – | 0.253 µM | 84% | 50% | –
CC(C)CC(C(=O)NO)C(=O)N1CCC(Cc2ccccc2)CC1 (stereo not given) | – | 0.406 µM | 100% | 68% | –
O=C(NO)C(Cc1cccc(Oc2ccccc2)c1)C(=O)NCc1ccc(Cl)cc1 (stereo not given) | 2.53 µM | 0.13 µM | 96% | 76% | –
Cc1ccccc1CNC(=O)C(Cc1ccccc1)C(=O)NO (stereo not given) | 1.31 µM | 0.041 µM | 95% | 85% | –
